Experimental data taken from ChEMBL document CHEMBL2331230, “Synthesis, anticancer and antioxidant activities of 2,4,5-trimethoxy chalcones and analogues from asaronaldehyde: structure-activity relationship” (Eur J Med Chem, 2013).
Values after ≈ are worked out from the molar mass of the structure shown.

Legend:
HeLa = assay: Cytotoxicity against human HeLa cells assessed as growth inhibition after 72 hrs by MTT assay; format: functional, cell-based
How it was run: (§1)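 Cells grown in DMEM with 10% FBS, seeded at 10,000 per well, and treated after 24 h with a concentration series ending at […]; pristimerin as positive control. After 72 h, MTT (5 mg/ml) added for 3 h. Formazan dissolved in DMSO, read at 570 nm. IC50 is the concentration giving 50% growth inhibition; mean ± S.D. of three tests in triplicate.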

[1] = Antioxidant activity in rat erythrocytes assessed as inhibition of phenyl hydrazine-induced haemolysis after 1 hr; format: functional, cell-based; settings: erythrocyte
How it was run: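 20% PCV erythrocyte suspension made from rat blood. Samples at various concentrations combined with 0.5 mM phenyl hydrazine and erythrocyte suspension in phosphate buffered saline (3 ml total). Incubated 37 °C for 1 h, centrifuged 1000 g for 10 min, supernatant absorbance at 540 nm. α-Tocopherol as positive control.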

[2] = Antioxidant activity assessed as nitric oxide scavenging activity after 2.5 hrs by Griess assay; format: functional
How it was run: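 Sodium nitroprusside, 10 mM in phosphate saline buffer pH 7.4, added to samples at various concentrations and held 2.5 h at room temperature. Nitrite detected with Griess reagent at 546 nm against a blank. Inhibition (%) = (1 − A1/A0)×100, with A0 the control. Ascorbic acid as standard. Means of triplicates from three independent experiments.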

MCF7 = assay: Cytotoxicity against human MCF7 cells assessed as growth inhibition after 72 hrs by MTT assay; format: functional, cell-based; settings: MCF7, 72 h; how it was run: as §1
[3] = test system: Radical scavenging activity; assay: Antioxidant activity assessed as DPPH free radical scavenging activity after 15 mins by spectrophotometric analysis; format: functional
How it was run: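 Test samples at several concentrations mixed with stock DPPH (final concentration not stated), made up to 3 ml in methanol, incubated 15 min. Absorbance at 517 nm read against a sample-free blank. Ascorbic acid at various concentrations as standard. Values are means of triplicates from three independent experiments.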

SW982 = assay: Cytotoxicity against human SW982 cells assessed as growth inhibition after 72 hrs by MTT assay; format: functional, cell-based; settings: SW982, 72 h; how it was run: as §1

| SMILES | IC50 (HeLa) | IC50 [1] | IC50 [2] | IC50 (MCF7) | IC50 [3] | IC50 (SW982) |
| --- | --- | --- | --- | --- | --- | --- |
| COc1cc(OC)c(OC)cc1/C=C/C(=O)c1ccc(-n2ccnc2)cc1 | > 150 µM | 2.481 µg/mL (≈ 6.81 µM) | 1.972 µg/mL (≈ 5.41 µM) | > 150 µM | 4.757 µg/mL (≈ 13.1 µM) | > 150 µM |
| COc1cc(OC)c(-c2cc(=O)c3cc(Cl)ccc3o2)cc1OC | > 150 µM | 2.125 µg/mL (≈ 6.13 µM) | 2.145 µg/mL (≈ 6.19 µM) | > 150 µM | 4.973 µg/mL (≈ 14.3 µM) | > 150 µM |
| COc1cc(OC)c(OC)cc1/C=C/C(=O)c1ccc(O)cc1O | 37.6 µM | 2.373 µg/mL (≈ 7.18 µM) | 2.763 µg/mL (≈ 8.36 µM) | 33.8 µM | 4.368 µg/mL (≈ 13.2 µM) | 32.4 µM |
| COc1cc(OC)c(OC)cc1/C=C/C(=O)c1ccc([N+](=O)[O-])cc1 | > 150 µM | 2.337 µg/mL (≈ 6.81 µM) | 1.982 µg/mL (≈ 5.77 µM) | > 150 µM | 4.754 µg/mL (≈ 13.8 µM) | > 150 µM |
| O=C1O[C@H]([C@@H](O)CO)C(O)=C1O [ASCORBIC ACID] |  |  | 2.632 µg/mL (≈ 14.9 µM) |  | 3.039 µg/mL (≈ 17.3 µM) |  |
| COc1cc(OC)c(-c2cc(=O)c3cc(O)ccc3o2)cc1OC | > 150 µM | 2.141 µg/mL (≈ 6.52 µM) | 2.142 µg/mL (≈ 6.52 µM) | > 150 µM | 4.487 µg/mL (≈ 13.7 µM) | > 150 µM |
| COc1cc(OC)c(OC)cc1/C=C/C(=O)c1ccc(N2CCOCC2)cc1 | > 150 µM | 2.121 µg/mL (≈ 5.53 µM) | 2.078 µg/mL (≈ 5.42 µM) | > 150 µM | 4.269 µg/mL (≈ 11.1 µM) | > 150 µM |
| COc1cc(OC)c(OC)cc1/C=C/C(=O)c1ccccc1 | > 150 µM | 2.225 µg/mL (≈ 7.46 µM) | 2.012 µg/mL (≈ 6.74 µM) | > 150 µM | 4.506 µg/mL (≈ 15.1 µM) | > 150 µM |
| COc1ccc(C(=O)/C=C/c2cc(OC)c(OC)cc2OC)cc1 | 37.6 µM | 2.178 µg/mL (≈ 6.63 µM) | 2.07 µg/mL (≈ 6.3 µM) | 33.9 µM | 4.394 µg/mL (≈ 13.4 µM) | 60.5 µM |
| COc1cc(OC)c(OC)cc1/C=C/C(=O)c1ccc(F)cc1 | 28.6 µM | 2.216 µg/mL (≈ 7.01 µM) | 1.963 µg/mL (≈ 6.21 µM) | 30 µM | 4.71 µg/mL (≈ 14.9 µM) | 32.5 µM |
| COc1cc(OC)c(OC)cc1/C=C/C(=O)c1ccc(O)cc1 |  | 2.285 µg/mL (≈ 7.27 µM) | 2.502 µg/mL (≈ 7.96 µM) | 182 µM | 4.293 µg/mL (≈ 13.7 µM) | 155 µM |
| COc1cc(OC)c(C(=O)/C=C/c2cc(OC)c(OC)cc2OC)c(OC)c1 | 108 µM | 2.134 µg/mL (≈ 5.49 µM) | 1.977 µg/mL (≈ 5.09 µM) | 51.4 µM | 5.023 µg/mL (≈ 12.9 µM) | 96.5 µM |
| COc1cc(OC)c(OC)cc1/C=C/C(=O)c1ccc(C)cc1 | 42.2 µM | 2.236 µg/mL (≈ 7.16 µM) | 2.181 µg/mL (≈ 6.98 µM) | 33 µM | 4.325 µg/mL (≈ 13.8 µM) | 81.1 µM |
| Cc1c(C)c2c(c(C)c1O)CC[C@@](C)(CCC[C@H](C)CCC[C@H](C)CCCC(C)C)O2 [ALPHA-TOCOPHEROL] |  | 3.658 µg/mL (≈ 8.49 µM) |  |  |  |  |
| COc1cc(OC)c(OC)cc1/C=C/C(=O)c1cccc([N+](=O)[O-])c1 | 130 µM | 2.209 µg/mL (≈ 6.43 µM) | 2.348 µg/mL (≈ 6.84 µM) | > 150 µM | 4.309 µg/mL (≈ 12.6 µM) | 101 µM |
| COc1cc(OC)c(OC)cc1/C=C/C(=O)c1cc(OCc2ccccc2)cc(OCc2ccccc2)c1 | 26.9 µM | 2.167 µg/mL (≈ 4.24 µM) | 2.092 µg/mL (≈ 4.1 µM) | 23.3 µM | 5.002 µg/mL (≈ 9.8 µM) | 69.9 µM |
| COc1cc(OC)c(OC)cc1/C=C/C(=O)c1ccc(Cl)cc1 | 36.5 µM | 2.298 µg/mL (≈ 6.91 µM) | 2.014 µg/mL (≈ 6.05 µM) | 29.5 µM | 4.593 µg/mL (≈ 13.8 µM) | 58.5 µM |
| CC=Cc1cc(OC)c(OC)cc1OC [CIS-ASARONE] | 126 µM |  |  | 129 µM |  | > 150 µM |
| COC(=O)[C@]1(C)CC[C@]2(C)CC[C@]3(C)C4=CC=C5C(=CC(=O)C(O)=C5C)[C@]4(C)CC[C@@]3(C)[C@@H]2C1 [PRISTIMERIN] | 3.42 µM |  |  | 0.87 µM |  | 1.28 µM |
| COc1cc(OC)c(OC)cc1/C=C/C(=O)c1cccc(C(F)(F)F)c1 | > 150 µM | 2.302 µg/mL (≈ 6.28 µM) | 2.085 µg/mL (≈ 5.69 µM) | > 150 µM | 5.153 µg/mL (≈ 14.1 µM) | > 150 µM |
| COc1cc(OC)c(OC)cc1/C=C/C(=O)c1ccc(Br)cc1 | 31.7 µM | 2.3 µg/mL (≈ 6.1 µM) | 2.224 µg/mL (≈ 5.9 µM) | 18.3 µM | 4.318 µg/mL (≈ 11.4 µM) | 38.2 µM |
| COc1cc(OC)c(-c2cc(=O)c3ccc(O)cc3o2)cc1OC | > 150 µM | 2.147 µg/mL (≈ 6.54 µM) | 2.273 µg/mL (≈ 6.92 µM) | > 150 µM | 4.808 µg/mL (≈ 14.6 µM) | > 150 µM |
| COc1cc(OC)c(OC)cc1/C=C/C(=O)c1cc(O)ccc1O | > 150 µM | 2.103 µg/mL (≈ 6.37 µM) | 2.444 µg/mL (≈ 7.4 µM) | > 150 µM | 2.653 µg/mL (≈ 8.03 µM) | > 150 µM |
| COc1cc(OC)c(-c2oc3ccc(O)cc3c(=O)c2O)cc1OC | > 150 µM | 2.154 µg/mL (≈ 6.26 µM) | 2.33 µg/mL (≈ 6.77 µM) | > 150 µM | 4.496 µg/mL (≈ 13.1 µM) | > 150 µM |
| COc1cc(OC)c(OC)cc1/C=C/C(=O)c1cc(OC(C)=O)ccc1OC(C)=O | 57.9 µM | 2.327 µg/mL (≈ 5.62 µM) | 2.37 µg/mL (≈ 5.72 µM) | 63.7 µM | 4.65 µg/mL (≈ 11.2 µM) | 78.5 µM |
| COc1cc(OC)c(OC)cc1/C=C/C(=O)c1ccc(Cl)c([N+](=O)[O-])c1 | 16.5 µM | 2.151 µg/mL (≈ 5.69 µM) | 1.99 µg/mL (≈ 5.27 µM) | 16.4 µM | 4.472 µg/mL (≈ 11.8 µM) | 20.6 µM |
| COc1cc(C(=O)/C=C/c2cc(OC)c(OC)cc2OC)ccc1O | > 150 µM | 2.163 µg/mL (≈ 6.28 µM) | 2.462 µg/mL (≈ 7.15 µM) | 95.5 µM | 4.31 µg/mL (≈ 12.5 µM) | > 150 µM |
| COc1cc(OC)c(OC)cc1/C=C/C(=O)c1cc(Cl)ccc1O | > 150 µM | 2.233 µg/mL (≈ 6.4 µM) | 2.32 µg/mL (≈ 6.65 µM) | > 150 µM | 5.073 µg/mL (≈ 14.5 µM) | > 150 µM |
| COc1cc(OC)c(-c2oc3ccc(Cl)cc3c(=O)c2O)cc1OC | > 150 µM | 2.144 µg/mL (≈ 5.91 µM) | 2.106 µg/mL (≈ 5.81 µM) | > 150 µM | 4.68 µg/mL (≈ 12.9 µM) | > 150 µM |
